# This is a sample that favours compounds with a hit; in the whole collection about 4.3% have one here.
# Rin1 Abl inh: human Rin1-Abl interaction inhibition | TR-FRET Rin1/Abl binding, biochemical | inhibition, % at 7.35 µM | actives 0.4% (n = 360,000); in the data active = inhibition above about 5%, passing the limit was not always enough
# ALR H2O2 inh: blocks human ALR sulfhydryl oxidase activity; actives 3.8% (n = 290,000); inhibition, % (test concentration not listed); purified ALR, DTT oxidation, H2O2 HRP-luminol luminescence;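 active = mean replicate inhibition above about 79%, with every replicate also reaching it, limit read from the data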
# UBC9 SUMO inh: inhibitors of human SUMOylation (UBC9); HTRF SUMOylation assay, SAE1/SAE2 + UBC9, in vitro; inhibition, % at 35 µM; actives 0.36% (n = 290,000); in the data active = inhibition above about 50%, passing the limit was not always enough
# RBBP9 inh: human RBBP9 hydrolase inhibition | AID 1515 | actives 0.2% (n = 220,000) | inhibition, % at 7.94 µM | O75884 | recombinant RBBP9, FP-Rh probe fluorescence polarization;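 active = inhibition above the campaign mean of all tested compounds plus 3 SD, cut at about 14% in these data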;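 note: plate controls were DMSO wells with RBBP9 for no effect and wells lacking RBBP9 protein for full effect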
#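 Test system: recombinant human RBBP9; Timing: 30 min then 45 min, 25 °C; Detection: fluorescence polarization; Control set: RBBP9 with DMSO as uninhibited control, no-protein wells as full inhibition; Compound dosing: one concentration, 7.94 µM nominal, 0.794% DMSO; Probe or stimulus: FP-Rh activity-based probe, 375 nM before mixing.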
# PREPL inhibitor: inhibits the human prolyl oligopeptidase-like enzyme; inhibition, % at 5.96 µM; Q4J6C6; recombinant PREPL, fluorescence polarization activity-based probe; AID 2751; actives 0.68% (n = 320,000); in the data active = inhibition above about 43%;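 note: 0% = enzyme with DMSO and 100% = wells lacking enzyme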
# Target sequence (Q4J6C6 whole entry, looked up): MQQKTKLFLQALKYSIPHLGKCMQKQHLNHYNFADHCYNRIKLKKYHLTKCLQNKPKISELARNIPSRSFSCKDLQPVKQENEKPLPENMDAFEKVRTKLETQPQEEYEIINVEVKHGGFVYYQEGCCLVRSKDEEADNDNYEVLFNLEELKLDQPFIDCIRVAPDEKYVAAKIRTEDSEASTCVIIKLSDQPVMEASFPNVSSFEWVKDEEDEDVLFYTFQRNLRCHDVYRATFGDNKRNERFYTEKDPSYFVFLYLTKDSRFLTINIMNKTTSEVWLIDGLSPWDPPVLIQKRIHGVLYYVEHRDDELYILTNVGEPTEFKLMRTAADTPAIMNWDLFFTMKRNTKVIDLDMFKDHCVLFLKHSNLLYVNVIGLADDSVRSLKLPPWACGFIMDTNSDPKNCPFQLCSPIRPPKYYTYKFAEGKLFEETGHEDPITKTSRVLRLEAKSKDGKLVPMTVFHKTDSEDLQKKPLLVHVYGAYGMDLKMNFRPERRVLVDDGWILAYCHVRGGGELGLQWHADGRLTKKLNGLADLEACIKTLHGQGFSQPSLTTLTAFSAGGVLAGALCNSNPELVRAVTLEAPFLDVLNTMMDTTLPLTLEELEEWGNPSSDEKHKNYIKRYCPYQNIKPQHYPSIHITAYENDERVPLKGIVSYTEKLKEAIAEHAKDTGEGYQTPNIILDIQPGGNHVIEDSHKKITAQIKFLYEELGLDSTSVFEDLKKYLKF
# UBC13 inh: human UBC13 polyubiquitination inhibition; UBC13 polyubiquitin chain formation, TR-FRET; P61088; AID 485273; actives 0.47% (n = 330,000); inhibition, % at 20 µM; in the data active = inhibition above about 45%, passing the limit was not always enough
# * = called active by the depositor; . = no result given.
SMILES,Rin1 Abl inh,ALR H2O2 inh,UBC9 SUMO inh,RBBP9 inh,PREPL inhibitor,UBC13 inh
CC(C)(C)c1cc(CSC(=S)NC2CCS(=O)(=O)C2)c(Br)c(C(C)(C)C)c1 (stereo unspecified),-3,.,14,0,-5,0
CCCCCCC(=O)Nc1ccc(C(=O)N/N=C/c2cccnc2)cc1,-5,0,-24,-11,-11,2
COc1ccc(NC(=O)CSCC(=O)Nc2nnc(C)s2)cc1,-1,-10,.,.,0,2
O=C(O)CCC1c2cc3c4cc2OC2Oc5cc6c(cc51)C(CCC(=O)O)c1cc5c7cc1OC(O6)c1cc6cc(c1)Oc1cc(cc(C(=O)O)c1)Oc1cc8cc(c1)C(Oc1cc(c(cc1C5CCC(=O)O)C3CCC(=O)O)OC(O4)c1cc(cc(c1)Oc1cc(cc(C(=O)O)c1)O8)Oc1cc(cc(C(=O)O)c1)Oc1cc(cc2c1)Oc1cc(cc(C(=O)O)c1)O6)O7 (stereo unspecified),.,98*,.,.,-74,122*
N#Cc1ccccc1NC(=S)NC(=O)c1cccs1,1,98*,7,.,10,28
Cn1ncc(Cl)c1C(=O)N1CCN(c2ccc(F)cc2)CC1,-2,26,0,.,7,-3
Cc1ccc(S(=O)(=O)Nc2ccc3c(c2)C(=O)N([C@@H](C)CO)C[C@@H](C)[C@@H](CN(C)CC2CC2)OCCCC[C@@H](C)O3)cc1,2,.,.,.,.,.
Cc1ccc(C(=O)N(C)Cc2nc3ccccc3c(=O)[nH]2)cc1NC(=O)c1ccco1,2,-1,.,.,3,4
FC(F)(F)c1ccc(-c2n[nH]c(=S)o2)nc1,0,13,0,5,-3,-1
O=C(O)c1cccc(Oc2ccc([N+](=O)[O-])cc2)c1,-2,1,-3,-3,-9,.
CC(C)Cn1cc(-c2cccc3nccn23)cn1,1,.,.,.,.,.
C=CC[C@H](CC(=O)NCCO)C(=O)N[C@H](COC(=O)[C@H](CC=C)CC(=O)OC(C)(C)C)Cc1c[nH]c2ccccc12,2,-2,.,.,7,17
COc1ccc(S(=O)(=O)NC(C)C(=O)NCc2ccccn2)cc1Cl (stereo unspecified),-1,0,-9,.,12,-2
CN1CCN(CCCNC(=O)c2ccc(/C=C3/Sc4ccccc4N(Cc4cccc(Cl)c4)C3=O)cc2)CC1,-1,.,13,-11,.,.
O=C(c1ccco1)N1CCN(Cc2csc(-c3ccccc3Cl)n2)CC1,-1,2,9,.,37,-4
CC(=O)Nc1c(C(=O)O)ccc(C)c1OCc1ccccc1,-2,.,.,.,.,.
COc1cc(/C=N/Nc2nc(C)cc(=O)[nH]2)ccc1O,-1,98*,-11,.,-3,-6
CC(=O)c1cccc(Oc2cc(NN3CCCCC3)c([N+](=O)[O-])cc2[N+](=O)[O-])c1,1,93*,8,.,14,-3
Cc1ccc(NC(=O)COC(=O)CSC(=S)N2CCOCC2)cc1C,0,.,-19,-3,13,-4
Cc1ccc(NC(=O)CSc2nncs2)cc1Cl,1,99*,.,.,-4,2
O=C(CCN1C(=O)/C(=C/c2ccccc2Cl)SC1=S)Nc1ccccc1C(=O)O,0,98*,12,.,8,-5
COC(=O)CCC/C=C1/SCC(NC(=O)c2ccccc2)C1O (stereo unspecified),2,97*,11,-7,-3,-3
O=C1[C@@H]2Cc3c([nH]c4ccccc34)[C@@H](c3ccccc3)N2C(=O)[C@@H]2Cc3c([nH]c4ccccc34)[C@@H](c3ccccc3)N12,.,.,-20,-14,.,.
CC1(c2nnc(-c3ccccc3)o2)CC(c2c(Cl)cccc2Cl)=NO1 (stereo unspecified),0,1,.,.,-12,8
Cc1ccc(S(=O)(=O)NC(CCC(N)=O)C(=O)NCc2ccc3c(c2)OCO3)c(C)c1 (stereo unspecified),-2,.,.,.,.,-4
SMILES,Rin1 Abl inh,ALR H2O2 inh,UBC9 SUMO inh,RBBP9 inh,PREPL inhibitor,UBC13 inh
O=C(Nc1ccccc1N1CCCC1)c1ccc(N2CCCC2=O)cc1,0,99*,.,.,16,-4
CCCn1c(SCC(=O)NC2CCCCC2)nnc1-c1ccco1,-4,.,-6,.,-14,8
CCN1C(=O)/C(=c2/s/c(=C3\SC(C)=C(C)N3CC)c(=O)n2CC)N(c2ccccc2)C1=S,.,.,.,-4,.,.
CCN(CC)C(=O)CSc1nc2ccc(NC(=O)CSc3nccn3C)cc2s1,-1,99*,-14,-1,4,5
O=C(c1ccccc1)c1cccn1CC(=O)N1CCN(c2ccccc2)CC1,0,97*,-2,-9,-27,-5
CCc1nc2ccc(C(=O)Nc3ccc(C(N)=O)cc3)cn2c1N(CCC(C)C)CCN(C)C,0,.,.,.,.,.
CC(=O)OCC1=C(C(=O)O)N2C(=O)C(NC(=O)c3ccc(COc4c(C)cccc4Cl)o3)C2SC1 (stereo unspecified),1,98*,14,-4,3,-20
COc1ccc(S(=O)(=O)NCC2CCCN(Cc3cccc(C(C)=O)c3)C2)cc1 (stereo unspecified),-3,76*,-1,.,2,0
